Laboratory results taken from ChEMBL document CHEMBL1146340, “Synthesis of the 5-phosphono-pent-2-en-1-yl nucleosides: a new class of antiviral acyclic nucleoside phosphonates” (Bioorg Med Chem, 2007).

Assays:
[1] = Specificity index, Ratio of CC50 for MCR5 cells to EC50 for HSV1; assay type: functional
How it was run: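 Ratio of CC50 to EC50, both measured in MRC-5 human lung fibroblasts. […] CC50: neutral red uptake after 7 days, 5-fold dilutions from 100 μM to 0.03 μM, OD 540 nm; mean of 3 experiments.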

[2] = Cytotoxicity against human MRC5 cells by neutral red uptake assay; assay type: cell-based
How it was run: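 MRC-5 human lung fibroblasts seeded at 2.5 x 10^4 cells/well and incubated 24 h. Medium then replaced with MEM plus 2% FBS. Drug diluted serially 5-fold from 100 μM to 0.03 μM and exposed for 7 days. Cells stained with neutral red for 1 h, dye solubilized in 1% acetic acid/50% ethanol, OD read at 540 nm. CC50 (50% viability reduction) calculated; mean ± SD of 3 experiments.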

Compound	Selectivity index [1]	CC50 [2]
CCCCCCCCCCCCCCCCOCCCOP(=O)(O)CC/C=C\Cn1ccc(N)nc1=O	2.38	11.2 µM
CCCCCCCCCCCCCCCCOCCCOP(=O)(O)CC/C=C\Cn1ccc(=O)[nH]c1=O	–	51 µM
CCCCCCCCCCCCCCCCOCCCOP(=O)(O)CC/C=C\Cn1cc(C)c(=O)[nH]c1=O	8.22	7.4 µM
CCCCCCCCCCCCCCCCOCCCOP(=O)(O)CC/C=C\Cn1cnc2c(=O)nc(N)[nH]c21	2.1	12.2 µM
Cc1cn(C/C=C\CCP(=O)(O)O)c(=O)[nH]c1=O	–	> 100 µM
Nc1ncnc2c1ncn2C/C=C\CCP(=O)(O)O	–	> 100 µM
Nc1nc(=O)c2ncn(C/C=C\CCP(=O)(O)O)c2[nH]1	–	> 100 µM
Nc1ccn(C/C=C\CCP(=O)(O)O)c(=O)n1	–	> 100 µM
O=c1nc(O)ccn1C/C=C\CCP(=O)(O)O	–	> 100 µM
CCCCCCCCCCCCCCCCOCCCOP(=O)(O)CC/C=C\Cn1cnc2c(N)ncnc21	0.96	17.3 µM
